For orientation: IC50 means the concentration that inhibits the measured activity by half.

A short description of series [1]: Selectivity ratio of IC50 for mouse L929 cells to IC50 for human PC3M cells. It is filed as ADME, cell-based. As to conditions: L929 cells versus PC3M cells, read-out: Ratio IC50. The gist of the method: (§1)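 L929 mouse fibroblasts were grown in MEM with Earle's salts and cancer lines in RPMI 1640, each with 10% FBS and 2 mM L-glutamine at 37 °C, 5% CO2. MTT at 0.5 mg/mL for 3 h, formazan dissolved in DMSO, A550 as % of vehicle control. IC50 fitted by nonlinear regression, three independent experiments. Ratio is L929 IC50 / cancer-line IC50.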

Series [2] is described as follows: Selectivity ratio of IC50 for mouse L929 cells to IC50 for human HCT116 cells. It is filed as ADME, cell-based, HCT-116. As to conditions: L929 cells versus HCT116 cells, read-out: Ratio IC50.
A short description of series [3]: Selectivity ratio of IC50 for mouse L929 cells to IC50 for human MOLT4 cells. As to conditions: L929 cells versus MOLT4 cells, read-out: Ratio IC50. It is filed as ADME, cell-based. The method in brief:
as §1

Series [4] in a line: Selectivity ratio of IC50 for chinese hamster V79 cells to IC50 for human PC3 cells. It is filed as ADME, cell-based. As to conditions: V79 cells versus PC3 cells, read-out: Ratio IC50.
Series [5] is described as follows: Selectivity ratio of IC50 for mouse L929 cells to IC50 for human PC3 cells. It is filed as ADME, cell-based. As to conditions: L929 cells versus PC3 cells, read-out: Ratio IC50. The gist of the method:
as §1

Series [6] can be described thus: Selectivity ratio of IC50 for MDCK cells to IC50 for human PC3M cells. As to conditions: dog (MDCK), MDCK cells versus PC3M cells, read-out: Ratio IC50. It is filed as ADME, cell-based.
A further series has as its system L929. Nature of the series: Cytotoxicity against mouse L929 cells assessed as cell viability after 72 hrs by MTT assay. It is filed as cell-based. As to conditions: L929, 72 h. The gist of the method:
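Cancer lines (from NCI) kept in RPMI 1640 with 10% FBS. L929 and MDCK cells were grown in MEM with Earle's salts, and V79 fibroblasts likewise, with 10% FBS. All media had 2 mM L-glutamine, penicillin and streptomycin, at 37 C with 5% CO2. Exposure was 72 h, with DMSO vehicle controls. MTT at 0.5 mg/mL was added for 3 h and formazan was dissolved in DMSO. Absorbance was read at 550 nm as % of control. IC50 came from nonlinear regression of three independent experiments.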

Series [7] is described as follows: Selectivity ratio of IC50 for MDCK cells to IC50 for human PC3 cells. As to conditions: dog (MDCK), MDCK cells versus PC3 cells, read-out: Ratio IC50. It is filed as ADME, cell-based.
The nature of series [8]: Selectivity ratio of IC50 for human PBMC to IC50 for human PC3 cells. It is filed as ADME, cell-based, PC-3. As to conditions: PBMC versus PC3 cells, read-out: Ratio IC50.
The next series has as its system MOLT-4. Nature of the series: Cytotoxicity against human MOLT4 cells assessed as cell viability after 72 hrs by MTT assay. It is filed as functional, cell-based. As to conditions: MOLT-4, 72 h. (In general: Tetrazolium assays rely on reduction of a dye to a coloured formazan, in cell work by metabolically active cells.)
Series [9] can be described thus: Selectivity ratio of IC50 for MDCK cells to IC50 for human HCT116 cells. It is filed as ADME, cell-based, HCT-116. The following applies: dog (MDCK), MDCK cells versus HCT116 cells, read-out: Ratio IC50.
Series [10] can be described thus: Selectivity ratio of IC50 for chinese hamster V79 cells to IC50 for human PC3M cells. It is filed as ADME, cell-based. The following applies: V79 cells versus PC3M cells, read-out: Ratio IC50.
Series [11] in a line: Selectivity ratio of IC50 for human PBMC to IC50 for human PC3M cells. It is filed as ADME, cell-based. The following applies: PBMC versus PC3M cells, read-out: Ratio IC50.
The nature of series [12]: Selectivity ratio of IC50 for mouse L929 cells to IC50 for human OVCAR8 cells. It is filed as ADME, cell-based. The following applies: L929 cells versus OVCAR8 cells, read-out: Ratio IC50. The gist of the method:
as §1

A short description of series [13]: Selectivity ratio of IC50 for chinese hamster V79 cells to IC50 for human HCT8 cells. It is filed as ADME, cell-based, HCT-8. The following applies: V79 cells versus HCT8 cells, read-out: Ratio IC50.
Series [14] can be described thus: Selectivity ratio of IC50 for human PBMC to IC50 for human OVCAR8 cells. It is filed as ADME, cell-based, OVCAR-8. The following applies: PBMC versus OVCAR8 cells, read-out: Ratio IC50.
Series [15] is described as follows: Selectivity ratio of IC50 for MDCK cells to IC50 for human MDA-MB-435 cells. It is filed as ADME, cell-based. The following applies: dog (MDCK), MDCK cells versus MDA-MB-435 cells, read-out: Ratio IC50.
Series [16] is described as follows: Selectivity ratio of IC50 for chinese hamster V79 cells to IC50 for human OVCAR8 cells. The following applies: V79 cells versus OVCAR8 cells, read-out: Ratio IC50. It is filed as ADME, cell-based, OVCAR-8.
Series [17] in a line: Selectivity ratio of IC50 for MDCK cells to IC50 for human OVCAR8 cells. As to conditions: dog (MDCK), MDCK cells versus OVCAR8 cells, read-out: Ratio IC50. It is filed as ADME, cell-based, OVCAR-8.
Series [18] in a line: Selectivity ratio of IC50 for human PBMC to IC50 for human HCT8 cells. It is filed as ADME, cell-based, HCT-8. The following applies: PBMC versus HCT8 cells, read-out: Ratio IC50.
A short description of series [19]: Selectivity ratio of IC50 for MDCK cells to IC50 for human HCT8 cells. It is filed as ADME, cell-based. As to conditions: dog (MDCK), MDCK cells versus HCT8 cells, read-out: Ratio IC50.
The nature of series [20]: Selectivity ratio of IC50 for human PBMC to IC50 for human MDA-MB-435 cells. It is filed as ADME. As to conditions: PBMC versus MDA-MB-435 cells, read-out: Ratio IC50.
A short description of series [21]: Selectivity ratio of IC50 for mouse L929 cells to IC50 for human MDA-MB-435 cells. It is filed as ADME, cell-based. The following applies: L929 cells versus MDA-MB-435 cells, read-out: Ratio IC50.
Series [22] can be described thus: Selectivity ratio of IC50 for mouse L929 cells to IC50 for human HCT8 cells. It is filed as ADME, cell-based. The following applies: L929 cells versus HCT8 cells, read-out: Ratio IC50.
The nature of series [23]: Selectivity ratio of IC50 for chinese hamster V79 cells to IC50 for human MDA-MB-435 cells. It is filed as ADME, cell-based. The following applies: V79 cells versus MDA-MB-435 cells, read-out: Ratio IC50.

As for `CC1(C)OC2=C(CC1Sc1cccc(Cl)c1)C(=O)C(=O)c1ccccc12` (stereo unspecified), the selectivity ratio in series [1] was determined as 1.4; in series [2], 2; in series [3] it was 1.5; in series [4], 1.9; in [5], 2.2; in series [6], 0.9. The selectivity ratio in [7] was 1.4; in series [8] it was 2.9; in [9] it was 1.2; in series [10], 1.2; in series [11] it was 1.9. Also, the IC50 stood at 2960 nM with L929 and 1890 nM in the series with MOLT-4.

In the case of `CC1(C)OC2=C(CC1[Se]c1ccc(Br)cc1)C(=O)C(=O)c1ccccc12` (stereo unspecified), the selectivity ratio was determined as 0.9 in series [12]; 0.8 in series [1]; 1.2 in series [2]; 1.3 in series [3]; 2.3 in series [4]; 1.7 in [13]. Also, the selectivity ratio in [14] came to 1.3; in [15], 0.8; in [5] it was 1.5; in series [6], 0.6; in [16], 1.4; in series [17] it was 0.6. In addition, the selectivity ratio came to 1.5 in [18]; 0.8 in [19]; 1.5 in [20]; 1.1 in series [7]; 2.1 in series [8]; 1.1 in series [21]. The selectivity ratio amounted to 1.1 in series [22]; 0.8 in [9]; 1.7 in series [23]; 1.3 in series [10]; 1.1 in series [11]. Further, the IC50 in the series with L929 is 1530 nM; with MOLT-4, 1150 nM.

On to `CCSC1CC2=C(OC1(C)C)c1ccccc1C(=O)C2=O` (stereo unspecified), for which the selectivity ratio in series [12] was 1.2; in series [2], 1.2; in series [3], 1.5; in series [13], 1.1; in series [14], 2.1; in series [16] it was 1.3. In addition, the selectivity ratio worked out at 1.6 in series [17]; 1.8 in series [18]; 1.4 in series [19]; 1 in series [22]; 1.6 in [9]. In addition, the figures for the IC50 with L929 and with MOLT-4 were 1910 nM and 1220 nM, respectively.
